In ChEMBL document CHEMBL1128560, “Synthesis and structure-activity relationships of analogs of 2'-deoxy-2'-(3-methoxybenzamido)adenosine, a selective inhibitor of trypanosomal glycosomal glyceraldehyde-3-phosphate dehydrogenase” (J Med Chem, 1995):
pIC50: −log10 of the molar value.

Key:
[1] = TInhibition of glyceraldehyde-3-phosphate dehydrogenase in Leishmania mexicana
Outline: (§1)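 Enzyme sources: human erythrocyte GAPDH, glycosomal GAPDH from T. brucei, and glycosomal GAPDH from L. mexicana. IC50 is the inhibitor concentration at which 50% of enzyme activity remains. Poorly soluble compounds were not tested above their solubility limit, and the remaining activity at that level was recorded instead.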

[2] = Inhibition of glyceraldehyde-3-phosphate dehydrogenase in Trypanosoma brucei; outline: as §1
[3] = target: Glyceraldehyde-3-phosphate dehydrogenase (Homo sapiens, UniProt P04406); test: Inhibition of Glyceraldehyde-3-phosphate dehydrogenase in human erythrocytes.; format: cell-based; outline: as §1
Glyceraldehyde-3-phosphate dehydrogenase, sequence (P04406 whole entry): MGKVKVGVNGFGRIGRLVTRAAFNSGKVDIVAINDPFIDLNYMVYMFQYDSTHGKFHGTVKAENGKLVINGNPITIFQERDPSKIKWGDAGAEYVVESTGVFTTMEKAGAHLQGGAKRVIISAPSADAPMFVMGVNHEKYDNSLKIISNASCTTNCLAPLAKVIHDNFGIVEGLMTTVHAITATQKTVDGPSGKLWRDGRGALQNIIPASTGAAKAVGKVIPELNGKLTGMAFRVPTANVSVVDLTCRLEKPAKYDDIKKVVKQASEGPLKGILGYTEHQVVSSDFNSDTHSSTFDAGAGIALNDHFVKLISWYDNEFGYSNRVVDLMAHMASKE

pIC50 [1]	pIC50 [2]	pIC50 [3]	Structure (SMILES)
< 2.40	< 2.40	–	Nc1ncnc2c1ncn2CCNC(=O)c1cccc(Cl)c1
< 2.40	< 2.40	–	Nc1ncnc2c1ncn2CCNC(=O)c1cccc(F)c1
2.80	2.74	2.74	NCCn1c(-c2cccs2)nc2c(N)ncnc21
3.15	2.82	2.82	Nc1ncnc2c1ncn2[C@@H]1CCC[C@H]1NC(=O)c1cccc(Br)c1
< 2.40	< 2.70	–	Cc1ccc(C(=O)NCCn2cnc3c(N)ncnc32)cc1
3.30	3.22	2.89	Nc1ncnc2c1nc(-c1cccs1)n2[C@@H]1O[C@H](CO)[C@@H](O)[C@H]1O
3.52	2.66	< 2.00	COc1cccc(C(=O)N[C@@H]2[C@H](O)[C@@H](CO)O[C@H]2n2cnc3c(N)ncnc32)c1
2.05	2.05	< 2.00	COc1nc2c(N)ncnc2n1[C@@H]1O[C@H](CO)[C@@H](O)[C@H]1NC(=O)c1ccccc1
3.30	2.92	2.92	Nc1ncnc2c1nc(-c1cccs1)n2[C@@H]1O[C@H](CO)[C@@H](O)[C@H]1NC(=O)c1ccccc1
< 2.00	< 2.00	< 2.00	Nc1ncnc2c1ncn2[C@@H]1O[C@H](CO)[C@@H](O)[C@H]1NCc1ccccc1
2.52	2.52	< 2.00	Nc1ncnc2c1ncn2[C@@H]1O[C@H](CO)[C@@H](O)[C@H]1NC(=O)c1ccc2[nH]cnc2c1
3.70	3.30	< 2.70	Nc1ncnc2c1ncn2[C@@H]1O[C@H](CO)[C@@H](O)[C@H]1NC(=O)c1cccc(Cl)c1
3.40	3.30	3.22	CCOc1cccc(C(=O)N[C@@H]2[C@H](O)[C@@H](CO)O[C@H]2n2cnc3c(N)ncnc32)c1
3.70	3.70	3.40	Nc1ncnc2c1ncn2[C@@H]1O[C@H](CO)[C@@H](O)[C@H]1NC(=O)c1ccc(-c2ccccc2)cc1
3.30	3.00	< 2.70	Nc1ncnc2c1ncn2[C@@H]1O[C@H](CO)[C@@H](O)[C@H]1NC(=O)c1ccc2cccnc2c1
< 2.00	< 2.00	< 2.00	CC(C)COC(=O)N[C@@H]1[C@H](O)[C@@H](CO)O[C@H]1n1cnc2c(N)ncnc21
< 2.00	< 2.00	< 2.00	COc1cccc(C(=O)N[C@@H]2[C@H](O)[C@@H](CO)O[C@H]2n2cnc3c(N)nc(C)nc32)c1
2.52	2.20	< 2.00	Nc1ncnc2c1nc(Br)n2[C@@H]1O[C@H](CO)[C@@H](O)[C@H]1NC(=O)c1ccccc1
2.22	2.10	< 2.00	Cc1nc(N)c2[nH]cnc2n1
3.40	3.30	3.22	Nc1ncnc2c1nc(-c1cccs1)n2CCNCc1ccccc1
< 2.40	< 2.40	–	Nc1ncnc2c1ncn2[C@@H]1CCC[C@H]1NC(=O)c1ccccc1
< 2.30	< 2.40	–	COc1cccc(C(=O)N[C@@H]2CCC[C@H]2n2cnc3c(N)ncnc32)c1
< 2.70	< 2.40	–	Nc1ncnc2c1ncn2[C@@H]1CCC[C@H]1NC(=O)c1cccc(Cl)c1
2.40	2.70	2.10	Nc1ncnc2c1nc(Sc1ncccn1)n2C1O[C@H](CO)[C@@H](O)[C@H]1O (stereo partly drawn)
3.60	3.60	3.60	Nc1ncnc2c1ncn2C1O[C@H](CNC(=O)C(c2ccccc2)c2ccccc2)[C@@H](O)[C@H]1O (stereo partly drawn)
< 2.70	< 3.00	< 2.70	Nc1ncnc2c1nc(SC1CCCCC1)n2C1O[C@H](CO)[C@@H](O)[C@H]1O (stereo partly drawn)
3.12	< 3.00	< 2.70	CCc1ccc(-c2ccc(C(=O)NC[C@H]3OC(n4cnc5c(N)ncnc54)[C@H](O)[C@@H]3O)cc2)cc1 (stereo partly drawn)
1.30	1.00	1.46	Nc1ncnc2c1ncn2[C@@H]1O[C@H](CO)[C@@H](O)[C@H]1O [ADENOSINE]
